Source: ChEMBL document CHEMBL1136739, “Modes of methyleneoxy bridging and their effect on tetrahydronaphthalene lignan cytotoxicity” (2003)

Experiments:
SF-539 = experiment: Cytotoxicity against CNS SF-539 cell line; format: functional; settings: Homo sapiens
Outline: (§1)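 Tested in the 60 human cancer cell line panel, after a preliminary one-dose screen in three cell lines. The value is the molar concentration giving 50% growth inhibition (GI50), reported as log GI50 for each cell line.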

HCT-116 = experiment: Cytotoxicity against colon HCT116 cell line; format: functional; settings: Homo sapiens; outline: as §1
[1] = tested on: Panel (Carcinoma cell lines); experiment: Mean graph midpoint for growth inhibition of all human cancer cell lines.; format: functional
Outline: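 Mean graph midpoint: the average GI50 (molar) over all human cancer cell lines successfully tested in the 60 cell line panel, expressed as log GI50.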

HOP-62 = experiment: Cytotoxicity against lung HOP-62 cell line; format: functional; settings: Homo sapiens; outline: as §1
UACC-62 = experiment: Cytotoxicity against melanoma UACC-62 cell line; format: functional; settings: Homo sapiens; outline: as §1
OVCAR-3 = experiment: Cytotoxicity against ovarian OVCAR-3 cell line; format: functional; settings: Homo sapiens; outline: as §1
SN12C = experiment: Cytotoxicity against renal SN12C cell line; format: functional; settings: Homo sapiens; outline: as §1
DU-145 = experiment: Cytotoxicity against prostate DU-145 cell line; format: functional; settings: Homo sapiens; outline: as §1
MDA-MB-435 (human) = experiment: Cytotoxicity against breast MDA-MB-435 cell line
SNB-75 = experiment: Cytotoxicity against prostate CNS SNB-75 cell line; format: functional; settings: Homo sapiens; outline: as §1
SR = experiment: Cytotoxicity against leukemia SR cell line; format: functional; settings: Homo sapiens; outline: as §1
NCI-H322M = experiment: Cytotoxicity against lung […] cell line; format: functional; settings: Homo sapiens; outline: as §1
OVCAR-4 = experiment: Cytotoxicity against […] OVCAR-4 cell line; format: functional; settings: Homo sapiens; outline: as §1
[2] = in the assay text read “CNS” for “prostate CNS”

Compound `COc1cc([C@]23OC[C@H](Cc4cc5c(cc42)OCO5)[C@H]3CO)cc(OC)c1OC` has a GI50 (SF-539) of 3.89 µM, a GI50 (HCT-116) of 0.0437 µM and a GI50 [1] of 10.5 µM. For the same compound, the GI50 (HOP-62) was 0.219 µM, the GI50 (UACC-62) was 0.0776 µM and the GI50 (OVCAR-3) was 0.182 µM. The GI50 (SN12C) was 4.79 µM, the GI50 (DU-145) was 4.47 µM and the GI50 (MDA-MB-435 (human)) was 7.41 µM.
Compound `COc1cc([C@]23OC[C@H](Cc4cc5c(cc42)OCO5)[C@@H]3CO)cc(OC)c1OC` has a GI50 (SF-539) of 2.51 µM, a GI50 (SNB-75; [2]) of 2.69 µM and a GI50 (HCT-116) of 2.88 µM. For the same compound, the GI50 [1] was 4.07 µM, the GI50 (SR) was 0.589 µM and the GI50 (HOP-62) was 4.37 µM. The GI50 (NCI-H322M) was 6.17 µM, the GI50 (UACC-62) was 4.27 µM and the GI50 (OVCAR-3) was 1.45 µM. For the same compound, the GI50 (OVCAR-4) was 23.4 µM, the GI50 (DU-145) was 2.63 µM and the GI50 (MDA-MB-435 (human)) was 0.295 µM.
`COc1cc([C@]23OC[C@H](Cc4cc5c(cc42)OCO5)[C@@H]3C)cc(OC)c1OC` showed a GI50 (SNB-75) of 0.38 µM, a GI50 (HCT-116) of 0.437 µM and a GI50 [1] of 0.851 µM. For the same compound, the GI50 (SR) was 0.148 µM, the GI50 (HOP-62) was 0.794 µM and the GI50 (NCI-H322M) was 2.14 µM. It also gave a GI50 (UACC-62) of 0.407 µM, a GI50 (OVCAR-3) of 0.186 µM and a GI50 (OVCAR-4) of 0.38 µM. For the same compound, the GI50 (SN12C) was 5.37 µM and the GI50 (DU-145) was 0.479 µM.
Compound `COc1ccc(C23OCC24C2COC(c5cc(OC)c(OC)cc53)C24)cc1OC` (stereo unspecified) has a GI50 (SF-539) greater than 100 µM, a GI50 (HCT-116) greater than 100 µM and a GI50 [1] greater than 100 µM. The GI50 (HOP-62) was greater than 100 µM, the GI50 (UACC-62) was greater than 100 µM and the GI50 (OVCAR-3) was greater than 100 µM. For the same compound, the GI50 (DU-145) was greater than 100 µM and the GI50 (MDA-MB-435 (human)) was greater than 100 µM.
In the case of `COc1cc([C@@H]2c3cc4c(cc3[C@H]3OC[C@@H]2[C@@H]3CO)OCO4)cc(OC)c1OC`, the GI50 (SF-539) is reported as 17.8 µM, the GI50 (HCT-116) is reported as 30.2 µM and the GI50 [1] is reported as 32.4 µM. It also gave a GI50 (HOP-62) of 47.9 µM, a GI50 (UACC-62) of 18.2 µM and a GI50 (OVCAR-3) of 24 µM. It also gave a GI50 (SN12C) of 58.9 µM, a GI50 (DU-145) of 30.2 µM and a GI50 (MDA-MB-435 (human)) of 6.76 µM.
`COc1cc2c(cc1OC)[C@@H]1OC[C@H]([C@@H]2c2cc(OC)c(OC)c(OC)c2)[C@@H]1CO` gave a GI50 [1] greater than 100 µM.
Compound `COc1cc2c(cc1OC)[C@]1(c3cc(OC)c(OC)c(OC)c3)OC[C@H](C2)[C@@H]1CO` has a GI50 (SF-539) of 17.8 µM, a GI50 (HCT-116) of 30.2 µM and a GI50 [1] of 47.9 µM. For the same compound, the GI50 (SR) was 44.7 µM, the GI50 (HOP-62) was 47.9 µM and the GI50 (NCI-H322M) was 43.7 µM. It also gave a GI50 (UACC-62) of 63.1 µM, a GI50 (OVCAR-3) of 24 µM and a GI50 (OVCAR-4) of 77.6 µM. It also gave a GI50 (SN12C) of 58.9 µM, a GI50 (DU-145) of 30.2 µM and a GI50 (MDA-MB-435 (human)) of 6.76 µM.
`COc1cc2c(c(OC)c1OC)OC[C@@H]1[C@H]2c2cc3c(cc2C[C@H]1C)OCO3` gave a GI50 (SF-539) of 20.9 µM, a GI50 (SNB-75; [2]) of 12.3 µM and a GI50 (HCT-116) of 31.6 µM. For the same compound, the GI50 [1] was 38 µM, the GI50 (SR) was 19.1 µM and the GI50 (HOP-62) was greater than 75.9 µM. For the same compound, the GI50 (NCI-H322M) was greater than 75.9 µM, the GI50 (UACC-62) was 30.2 µM and the GI50 (OVCAR-3) was 33.1 µM. It also gave a GI50 (OVCAR-4) of 37.2 µM, a GI50 (SN12C) greater than 75.9 µM and a GI50 (DU-145) greater than 75.9 µM. It also gave a GI50 (MDA-MB-435 (human)) of 11.5 µM.
Work on `COc1cc2c(c(OC)c1OC)OC[C@H]1[C@H](CO)Cc3cc4c(cc3[C@@H]21)OCO4` yielded a GI50 (SF-539) of 20.9 µM, a GI50 (SNB-75; [2]) of 42.7 µM and a GI50 (HCT-116) of 30.2 µM. For the same compound, the GI50 [1] was 30.9 µM, the GI50 (SR) was 5.13 µM and the GI50 (HOP-62) was 52.5 µM. For the same compound, the GI50 (NCI-H322M) was 47.9 µM, the GI50 (UACC-62) was 25.7 µM and the GI50 (OVCAR-3) was 25.1 µM. The GI50 (OVCAR-4) was 39.8 µM, the GI50 (SN12C) was 44.7 µM and the GI50 (DU-145) was 37.2 µM. The GI50 (MDA-MB-435 (human)) was 19.1 µM.
`COc1cc2c(cc1OC)C1(c3cc(OC)c(OC)c(OC)c3)OCC13C1COC2C13` (stereo unspecified) gave a GI50 (SF-539) of 31.6 µM, a GI50 (HCT-116) of 28.2 µM and a GI50 [1] of 41.7 µM. It also gave a GI50 (HOP-62) of 70.8 µM, a GI50 (UACC-62) of 69.2 µM and a GI50 (OVCAR-3) of 30.2 µM. The GI50 (SN12C) was 34.7 µM, the GI50 (DU-145) was 29.5 µM and the GI50 (MDA-MB-435 (human)) was 19.5 µM.
`COc1cc([C@]23OC[C@H](Cc4cc5c(cc42)OCO5)[C@@H]3COC(C)=O)cc(OC)c1OC` was tested, and the GI50 (SF-539) was 1.74 µM, the GI50 (SNB-75; [2]) was 2 µM and the GI50 (HCT-116) was 2.34 µM. The GI50 [1] was 3.89 µM, the GI50 (SR) was 0.759 µM and the GI50 (HOP-62) was 4.27 µM. It also gave a GI50 (NCI-H322M) of 4.37 µM, a GI50 (UACC-62) of 2.95 µM and a GI50 (OVCAR-3) of 2.14 µM. The GI50 (OVCAR-4) was 4.27 µM, the GI50 (SN12C) was 5.01 µM and the GI50 (DU-145) was 4.57 µM. The GI50 (MDA-MB-435 (human)) was 0.468 µM.
For `COc1cc([C@@H]2c3cc4c(cc3[C@@H]3OC[C@H]2[C@@H]3CO)OCO4)cc(OC)c1OC`, the GI50 (SF-539) was 15.5 µM, the GI50 (HCT-116) was 29.5 µM and the GI50 [1] was 23.4 µM. For the same compound, the GI50 (HOP-62) was 19.1 µM, the GI50 (UACC-62) was 26.9 µM and the GI50 (OVCAR-3) was 14.5 µM. For the same compound, the GI50 (SN12C) was 31.6 µM, the GI50 (DU-145) was 39.8 µM and the GI50 (MDA-MB-435 (human)) was 3.89 µM.
`COc1cc2c(cc1OC)[C@H]1c3cc(OC)c(OC)c(OC)c3OC[C@H]1[C@H](CO)C2` gave a GI50 (SF-539) of 24.5 µM, a GI50 (SNB-75; [2]) of 3.63 µM and a GI50 (HCT-116) of 22.4 µM. The GI50 [1] was 20 µM, the GI50 (SR) was 18.2 µM and the GI50 (HOP-62) was 60.3 µM. The GI50 (NCI-H322M) was 8.71 µM, the GI50 (UACC-62) was 20 µM and the GI50 (OVCAR-3) was 15.1 µM. For the same compound, the GI50 (OVCAR-4) was 1.95 µM, the GI50 (SN12C) was 25.1 µM and the GI50 (DU-145) was 22.9 µM. It also gave a GI50 (MDA-MB-435 (human)) of 18.2 µM.
For `COc1cc(C23OCC24C2COC(c5cc6c(cc53)OCO6)C24)cc(OC)c1OC` (stereo unspecified), the GI50 (SF-539) was less than 0.01 µM, the GI50 (HCT-116) was less than 0.01 µM and the GI50 [1] was 0.0182 µM. For the same compound, the GI50 (HOP-62) was less than 0.01 µM, the GI50 (UACC-62) was less than 0.01 µM and the GI50 (OVCAR-3) was less than 0.01 µM. For the same compound, the GI50 (DU-145) was less than 0.01 µM and the GI50 (MDA-MB-435 (human)) was less than 0.01 µM.
For `COc1cc([C@]23OC[C@H](Cc4cc5c(cc42)OCO5)[C@H]3COC(C)=O)cc(OC)c1OC`, the GI50 (SF-539) was 19.1 µM, the GI50 (HCT-116) was 13.8 µM and the GI50 [1] was 12.3 µM. The GI50 (HOP-62) was 25.1 µM, the GI50 (UACC-62) was 10 µM and the GI50 (SN12C) was 25.7 µM. The GI50 (MDA-MB-435 (human)) was 1.86 µM.
`COc1ccc([C@]23OC[C@H](Cc4cc(OC)c(OC)cc42)[C@@H]3C)cc1OC` showed a GI50 (SF-539) of 1.95 µM, a GI50 (HCT-116) of 2.75 µM and a GI50 [1] of 3.8 µM. It also gave a GI50 (HOP-62) of 2.4 µM, a GI50 (UACC-62) of 6.92 µM and a GI50 (OVCAR-3) of 2.4 µM. For the same compound, the GI50 (SN12C) was 12 µM and the GI50 (DU-145) was 3.89 µM.
`COc1cc2c(c(OC)c1OC)OC[C@H]1[C@H](COC(C)=O)Cc3cc4c(cc3[C@@H]21)OCO4` gave a GI50 (SF-539) of 57.5 µM, a GI50 (HCT-116) of 61.7 µM and a GI50 [1] of 40.7 µM. It also gave a GI50 (SR) of 21.9 µM, a GI50 (HOP-62) of 67.6 µM and a GI50 (UACC-62) of 31.6 µM. It also gave a GI50 (OVCAR-3) of 56.2 µM, a GI50 (OVCAR-4) of 47.9 µM and a GI50 (SN12C) of 40.7 µM. It also gave a GI50 (DU-145) of 70.8 µM and a GI50 (MDA-MB-435 (human)) of 39.8 µM.
